The text below walks through data of ChEMBL document CHEMBL1255258, “Aminoglycosides affect intracellular Salmonella enterica serovars typhimurium and virchow” (Antimicrob Agents Chemother, 2008).

Test [1] relates to Salmonella enterica subsp. enterica serovar Virchow. Kind of test: Reduction in light emission by Salmonella enterica serovars virchow isolate 101591 infected in mouse J774A.1 cells after 5 mins. The test is classed as functional, cell-based. The gist of the method: (§1)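 Salmonella carrying pChν1 infected J774 macrophages (100:1, polymyxin B wash). Cells were held in antibiotic-free RPMI for 10 min at 37°C. Homoserine lactone 500 ng ml−1 was added, and 20 min later aminoglycoside at 15, 50, 100 or 150 μg ml−1. Luminescence was read every 5 min to 40 or 60 min, as % of untreated wells. Triplicate wells, at least three experiments.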

The subject of test [2] is Salmonella typhimurium. Kind of test: Antibacterial activity against Salmonella enterica serovars Typhimurium ATCC 14028 assessed as log reduction in viable counts at 150 ug/ml after 1hr. The test is classed as functional, organism-based. The conditions noted are these: Salmonella enterica subsp. enterica serovar Typhimurium.
The test system of test [3] is Salmonella typhimurium. Nature of the test: Antibacterial activity against Salmonella enterica serovars Typhimurium ATCC 14028 infected in mouse J774A.1 cells at 50 ug/ml after 1hr. The test is classed as functional, organism-based. The conditions noted are these: Salmonella enterica subsp. enterica serovar Typhimurium. The gist of the method:
(§2)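 J774 macrophages were seeded overnight at 37°C in 5% CO2, then switched to antibiotic-free RPMI. They were infected at 100:1 with Salmonella grown in RPMI to OD600 about 1. Extracellular bacteria were removed with 5 μg ml−1 polymyxin B for 10 min. Aminoglycoside was given for 1 h. Cells were lysed in 1% Triton X-100 buffer, and 1:10 serial dilutions were plated on LB agar.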

Test [4] relates to Salmonella typhimurium. Kind of test: Antibacterial activity against Salmonella enterica serovars Typhimurium ATCC 14028 infected in mouse J774A.1 macrophage assessed as log reduction in viable counts at 150 ug/ml after 1hr. The test is classed as functional, organism-based. The conditions noted are these: Salmonella enterica subsp. enterica serovar Typhimurium. The gist of the method:
as §2

Test [5] is described as follows: (§3) Antibacterial activity against Salmonella enterica serovars virchow isolate 101591 at pH 5.7 by broth dilution method. In kind it is functional, Salmonella enterica subsp. enterica serovar Virchow. The gist of the method: (§4)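 Broth dilution MIC. Overnight cultures were diluted 1:100 in LB broth buffered with phosphate to pH 7 or 5.7, giving a final inoculum of ~10^6 CFU ml−1. Antibiotic range was 0 to 500 μg ml−1. Absorbance at 600 nm was read after 24 h at 37°C with shaking; mean of three experiments.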

The test system of test [6] is Salmonella typhimurium. Nature of the test: Antibacterial activity against Salmonella enterica serovars Typhimurium ATCC 14028 at pH 5.7 by broth dilution method. The test is classed as functional, Salmonella enterica subsp. enterica serovar Typhimurium. The gist of the method: as §4
Test [7] can be described thus: (§5) Antibacterial activity against Salmonella enterica serovars virchow isolate 101591 at pH 7.0 by broth dilution method. The test is classed as functional, Salmonella enterica subsp. enterica serovar Virchow. The gist of the method:
as §4

Test [8] relates to Salmonella typhimurium. Nature of the test: Antibacterial activity against Salmonella enterica serovars Typhimurium ATCC 14028 at pH 7.0 by broth dilution method. The test is classed as functional, Salmonella enterica subsp. enterica serovar Typhimurium. The gist of the method: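 Broth dilution MIC in LB broth buffered with phosphate to pH 7. Overnight culture was diluted 1:100 to about 10^6 CFU ml−1 final, with antibiotic at 0 to 500 μg ml−1. A600 was read after 24 h at 37°C with shaking.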

Test [9] in a line: Antibacterial activity against Salmonella enterica serovars virchow isolate 101591 at pH 5.7 by bioluminescence assay. In kind it is functional, Salmonella enterica subsp. enterica serovar Virchow. The gist of the method:
(§6)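 Overnight cultures carrying the pChν1 lux plasmid were diluted 1:100 in LB broth with 30 μg ml−1 chloramphenicol, adjusted to pH 7 or 5.7. Final titer was ~10^6 CFU ml−1, with antibiotic at 0 to 500 μg ml−1. After 1 h at 30°C, homoserine-lactone (100 ng ml−1) was added to induce light. EC50 was the concentration halving light emission at 60 min; mean of three experiments.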

A short description of test [10]: Antibacterial activity against Salmonella enterica serovars virchow isolate 101591 at pH 7.0 by bioluminescence assay. The test is classed as functional, Salmonella enterica subsp. enterica serovar Virchow. The gist of the method: as §6
In test [11] the test system is Salmonella typhimurium. Kind of test: Antibacterial activity against Salmonella enterica serovars Typhimurium ATCC 14028 at pH 7.0 by bioluminescence assay. In kind it is functional, organism-based, Salmonella enterica subsp. enterica serovar Typhimurium. The gist of the method:
as §6

Test [12] has as its system Salmonella typhimurium. Nature of the test: Antibacterial activity against Salmonella enterica serovars Typhimurium ATCC 14028 at pH 5.7 by bioluminescence assay. In kind it is functional, organism-based, Salmonella enterica subsp. enterica serovar Typhimurium. The gist of the method: as §6
The test system of test [13] is Salmonella enterica subsp. enterica serovar Virchow. Kind of test: Antibacterial activity against Salmonella enterica serovars virchow isolate 101591 assessed as log reduction in viable counts at 150 ug/ml after 1hr. The test is classed as functional.
For test [14] the test system is unchanged. Kind of test: Antibacterial activity against Salmonella enterica serovars virchow isolate 101591 infected in mouse J774A.1 cells at 50 ug/ml after 1hr. In kind it is functional, cell-based. The gist of the method:
as §2

Test [15] shares this test system. Kind of test: Antibacterial activity against Salmonella enterica serovars virchow isolate 101591 infected in mouse J774A.1 macrophage assessed as log reduction in viable counts at 150 ug/ml after 1hr. The test is classed as functional. The gist of the method: as §2
The subject of test [16] is Salmonella. Nature of the test: Antibacterial activity against Salmonella infected in mouse RAW 264.7 cells expressing Nramp1 assessed as log reduction in viable count at 100 ug/ml. In kind it is functional, organism-based.
Test [17] relates to Salmonella typhimurium. Kind of test: Reduction in light emission by Salmonella enterica serovars Typhimurium ATCC 14028 infected in mouse Nramp deficient RAW 264.7 cells at 100 ug/ml. The test is classed as functional, organism-based. The arrangement: scale not given: the % may be the effect or the level left. Particulars: Salmonella enterica subsp. enterica serovar Typhimurium. The gist of the method:
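RAW 264.7 macrophages, Nramp1+ (R37) or Nramp1-null (R21), were infected with serovar Typhimurium carrying pChν1. Homoserine lactone was 500 ng ml−1. Gentamicin 100 μg ml−1 was added 0.5 to 3 h after infection. Luminescence was read every 5 min, as a ratio to untreated control in the same cell line. Triplicate, at least three trials.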

Test [18] concerns Salmonella. Nature of the test: Antibacterial activity against Salmonella infected in mouse Nramp1 deficient RAW 264.7 cells assessed as log reduction in viable count at 100 ug/ml. In kind it is functional, organism-based.
Test [19] relates to Salmonella typhimurium. Nature of the test: Reduction in light emission by Salmonella enterica serovars Typhimurium ATCC 14028 infected in mouse J774A.1 cells at 50 ug/ml after 40 mins. In kind it is functional, organism-based. The conditions noted are these: Salmonella enterica subsp. enterica serovar Typhimurium. The gist of the method: as §1
The test system of test [20] is Salmonella typhimurium. Kind of test: Reduction in light emission by Salmonella enterica serovars Typhimurium ATCC 14028 infected in mouse J774A.1 cells at 50 ug/ml after 30 mins. In kind it is functional, organism-based. Particulars: Salmonella enterica subsp. enterica serovar Typhimurium. The gist of the method:
as §1

Test [21] concerns Salmonella typhimurium. Kind of test: Reduction in light emission by Salmonella enterica serovars Typhimurium ATCC 14028 infected in mouse J774A.1 cells at 50 ug/ml within 5 mins. In kind it is functional, organism-based. The conditions noted are these: Salmonella enterica subsp. enterica serovar Typhimurium. The gist of the method: as §1
Test [22] has as its system Salmonella typhimurium. Kind of test: Reduction in light emission by Salmonella enterica serovars Typhimurium ATCC 14028 infected in mouse J774A.1 cells at 15 ug/ml after 40 mins. The test is classed as functional, organism-based. The arrangement: scale not given: the % may be the effect or the level left. Particulars: Salmonella enterica subsp. enterica serovar Typhimurium. The gist of the method:
as §1

In test [23] the test system is Salmonella typhimurium. Nature of the test: Reduction in light emission by Salmonella enterica serovars Typhimurium ATCC 14028 infected in mouse J774A.1 cells at 15 ug/ml after 30 mins. In kind it is functional, organism-based. The conditions noted are these: Salmonella enterica subsp. enterica serovar Typhimurium. The gist of the method: as §1
Test [24] concerns Salmonella typhimurium. Kind of test: Reduction in light emission by Salmonella enterica serovars Typhimurium ATCC 14028 at <= 30 ug/ml. The test is classed as functional, organism-based. The conditions noted are these: Salmonella enterica subsp. enterica serovar Typhimurium.
Test [25] concerns Salmonella enterica subsp. enterica serovar Virchow. Kind of test: Reduction in light emission by Salmonella enterica serovars virchow isolate 101591 at < 50 ug/ml. The test is classed as functional.
In test [26] the test system is Salmonella typhimurium. Nature of the test: Reduction in light emission by Salmonella enterica serovars Typhimurium ATCC 14028 at > 30 ug/ml after 40 mins. Particulars: Salmonella enterica subsp. enterica serovar Typhimurium. The test is classed as functional, organism-based.
Test [27] has as its system Salmonella enterica subsp. enterica serovar Virchow. Nature of the test: Reduction in light emission by Salmonella enterica serovars virchow isolate 101591 at >= 50 ug/ml after 40 mins. The test is classed as functional.
The test system is the same in test [28]. Nature of the test: Reduction in light emission by Salmonella enterica serovars virchow isolate 101591 after 5mins. In kind it is functional.
Test [29] has as its system Salmonella typhimurium. Nature of the test: Reduction in light emission by Salmonella enterica serovars Typhimurium ATCC 14028 after 5 mins. The conditions noted are these: Salmonella enterica subsp. enterica serovar Typhimurium. The test is classed as functional, organism-based.
Test [30] relates to Salmonella enterica subsp. enterica serovar Virchow. The test is described as §3. In kind it is functional. The gist of the method: as §4
The test system is the same in test [31]. Described as §5. In kind it is functional. The gist of the method:
as §4

[32] abbreviates: Salmonella enterica, ATCC 14028, read-out: EC50.
[33] abbreviates: Salmonella enterica subsp. enterica serovar Typhimurium.

≈ marks a conversion by molar mass, not a printed value. Calls of active or inactive are those of the source. No cut-off for these calls is given here.

Regarding `NC[C@H]1O[C@H](O[C@H]2[C@H](O)[C@@H](O[C@H]3O[C@H](CO)[C@@H](O)[C@H](N)[C@H]3O)[C@H](N)C[C@@H]2N)[C@H](O)[C@@H](O)[C@@H]1O` [KANAMYCIN], the result (in test [1]; in the test on Salmonella typhimurium [2]; in the test with Salmonella typhimurium [4]; in test [13]; in test [14]; in test [15]) was Active. The outcome with Salmonella typhimurium [3] was inactive. Also, the MIC was 250 µg/mL (≈ 516 µM) in [5], 250 µg/mL (≈ 516 µM) against Salmonella typhimurium [6], 16 µg/mL (≈ 33 µM) in test [7] and 8 µg/mL (≈ 16.5 µM) against Salmonella typhimurium [8]. The EC50 in [9] was 130 µg/mL (≈ 268 µM); in [10] it was 6.5 µg/mL (≈ 13.4 µM); in the test with Salmonella typhimurium [11] (setting [32]), 3.5 µg/mL (≈ 7.22 µM); with Salmonella typhimurium [12] (setting [32]), 29 µg/mL (≈ 59.9 µM).
For `NC[C@H]1O[C@H](O[C@H]2[C@H](O)[C@@H](O[C@H]3O[C@H](CO)[C@@H](O)[C@H](N)[C@H]3O)[C@H](N)C[C@@H]2N)[C@H](N)C[C@@H]1O` [TOBRAMYCIN], the outcome (in test [1]; with Salmonella typhimurium [2]; with Salmonella typhimurium [4]; in [13]; in test [14]; in test [15]) was Active. Further, in the test on Salmonella typhimurium [3], the outcome was inactive. For the same compound, the MIC in [5] is 250 µg/mL (≈ 535 µM); against Salmonella typhimurium [6], 125 µg/mL (≈ 267 µM); in test [7] it was 8 µg/mL (≈ 17.1 µM); with Salmonella typhimurium [8] it was 4 µg/mL (≈ 8.56 µM). Also, the EC50 in test [9] was determined as 75 µg/mL (≈ 160 µM); in [10], 2.5 µg/mL (≈ 5.35 µM); in the test on Salmonella typhimurium [11] (setting [32]), 1 µg/mL (≈ 2.14 µM); with Salmonella typhimurium [12] (setting [32]), 19 µg/mL (≈ 40.6 µM).
Regarding GENTAMICIN [listing 1 of 2 here], the EC50 in test [9] turned out to be 85 µg/mL; in test [10], 2 µg/mL; in the test on Salmonella typhimurium [11], 1 µg/mL; in the test on Salmonella typhimurium [12], 34 µg/mL.
Take GENTAMICIN [listing 2 of 2 here]: the results for the FC in the test on Salmonella [16] and with Salmonella [18] were 0.4 and 1.6, respectively. Also, the values for the Activity in the test with Salmonella typhimurium [17] and in the test on Salmonella typhimurium [22] were 80% and 20%, respectively. Moreover, the result with Salmonella typhimurium [19], with Salmonella typhimurium [20], in the test with Salmonella typhimurium [21], with Salmonella typhimurium [2], in the test on Salmonella typhimurium [23] and in the test on Salmonella typhimurium [4] was Active. For the same compound, the outcome (in the test on Salmonella typhimurium [26]; in [27]; in test [28]; in the test with Salmonella typhimurium [29]; in test [13]; in [14]) was Active. Further, the result in test [15] was Active. Further, the result (in the test on Salmonella typhimurium [3]; in the test with Salmonella typhimurium [24]; in [25]) was inactive. Besides, the MIC in test [30] came out at 125 µg/mL; in the test on Salmonella typhimurium [6] (setting [33]), 125 µg/mL; in [31], 8 µg/mL; in the test with Salmonella typhimurium [8] (setting [33]) it was 4 µg/mL.
